Data published in ChEMBL document CHEMBL2086252, “Syntheses and evaluation of anticonvulsant activity of novel branched alkyl carbamates” (J Med Chem, 2012).
Calls of active or inactive are those of the source. No cut-off for these calls is given here.

How the values were obtained:
Mus musculus [1] = test: Anticonvulsant activity in albino CF1 mouse assessed as protection against maximal electroshock-induced seizures at 30 mg/kg, ip after 4 hrs; assay type: functional, organism-based; set-up: dose 30 mg/kg
How it was run: (§1)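 Mice dosed ip at 30, 100 or 300 mg/kg, then tested 0.5 h and 4 h after administration in the MES or scMet test. Protection was recorded as animals protected over animals tested. Neurotoxicity was recorded as motor impairment or sedation, as animals affected over animals tested.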

Rattus norvegicus [2] = test: Anticonvulsant activity in Sprague-Dawley albino rat assessed as protection against pilocarpine-induced status epilepticus at 130 mg/kg, ip administered 0 and 30 mins after status epilepticus onset
Mus musculus [3] = test: Neurotoxicity in albino CF1 mouse assessed as minimal motor impairment at 30 mg/kg, ip after 0.5 hrs by rotarod test; assay type: toxicity, organism-based; set-up: dose 30 mg/kg, route intraperitoneal; settings: in vivo; how it was run: as §1
Rattus norvegicus [4] = test: Anticonvulsant activity in ip dosed Sprague-Dawley albino rat assessed as protection against pilocarpine-induced status epilepticus after 0.5 hrs; assay type: functional
How it was run: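 Pilocarpine status epilepticus model in rats. Number and severity of convulsive seizures were observed behaviourally.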

Rattus norvegicus [5] = test: Neurotoxicity in pilocarpine-induced status epilepticus Sprague-Dawley albino rat model assessed as minimal motor impairment at 30 mg/kg, ip after 4 hrs by rotarod test; assay type: toxicity, organism-based; set-up: dose 30 mg/kg, route intraperitoneal; settings: in vivo
How it was run: (§2)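 Rat pilocarpine status epilepticus model: test carbamate given at 0 or 30 min after the first observed Racine stage 3 motor seizure, which marks SE onset. Neurotoxicity was scored within the same model.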

Mus musculus [6] = test: Anticonvulsant activity in ip dosed albino CF1 mouse assessed as protection against subcutaneous metrazol-induced seizures; assay type: functional
How it was run: (§3)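 Quantitative testing: rats dosed orally or ip in MES and scMet tests, and mice dosed ip, including the 6 Hz (32 mA) psychomotor seizure test. ED50 and TD50 were reported in mg/kg with ranges in parentheses. Protective index was calculated as TD50/ED50.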

Rattus norvegicus [7] = test: Neurotoxicity in pilocarpine-induced status epilepticus Sprague-Dawley albino rat model assessed as minimal motor impairment at 30 mg/kg, ip after 0.25 hr by rotarod test; assay type: toxicity, organism-based; set-up: dose 30 mg/kg, route intraperitoneal; settings: in vivo; how it was run: as §2
Rattus norvegicus [8] = test: Protective index, ratio of TD50 for ip dosed Sprague-Dawley albino rat by rotarod test to ED50 for ip dosed Sprague-Dawley albino rat by maximal electroshock seizures test; assay type: functional
How it was run: (§4)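 Protective index calculated as TD50/ED50, with TD50 and ED50 taken from the same species and dosing route.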

Rattus norvegicus [9] = test: Neurotoxicity in pilocarpine-induced status epilepticus Sprague-Dawley albino rat model assessed as minimal motor impairment at 100 mg/kg, ip after 0.25 hr by rotarod test; assay type: toxicity, organism-based; set-up: dose 100 mg/kg, route intraperitoneal; settings: in vivo
Rattus norvegicus [10] = test: Neurotoxicity in pilocarpine-induced status epilepticus Sprague-Dawley albino rat model assessed as minimal motor impairment at 30 mg/kg, ip after 2 hrs by rotarod test; assay type: toxicity, organism-based; set-up: dose 30 mg/kg, route intraperitoneal; settings: in vivo; how it was run: as §2
Rattus norvegicus [11] = test: Anticonvulsant activity in po dosed Sprague-Dawley albino rat assessed as protection against maximal electroshock-induced seizures; assay type: functional; how it was run: as §3
Mus musculus [12] = test: Anticonvulsant activity in albino CF1 mouse assessed as protection against subcutaneous metrazol-induced seizures at 300 mg/kg, ip after 0.5 hrs; assay type: functional, organism-based; set-up: dose 300 mg/kg; how it was run: as §1
Rattus norvegicus [13] = test: Neurotoxicity in pilocarpine-induced status epilepticus Sprague-Dawley albino rat model assessed as minimal motor impairment at 300 mg/kg, ip after 0.25 hr by rotarod test; assay type: toxicity, organism-based; set-up: dose 300 mg/kg, route intraperitoneal; settings: in vivo; how it was run: as §2
[14] = Neurotoxicity in po dosed Sprague-Dawley albino rat assessed as minimal motor impairment by rotarod test; assay type: toxicity, organism-based; settings: in vivo
How it was run: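 Rats dosed orally; 4 rats per time point after dosing. Neurotoxicity was scored as motor impairment or sedation and reported as number of animals affected over number tested.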

Mus musculus [15] = test: Neurotoxicity in albino CF1 mouse assessed as minimal motor impairment at 300 mg/kg, ip after 4 hrs by rotarod test; assay type: toxicity, organism-based; set-up: dose 300 mg/kg, route intraperitoneal; settings: in vivo; how it was run: as §1
[16] = Neurotoxicity in ip dosed albino CF1 mouse assessed as minimal motor impairment by rotarod test; assay type: toxicity, organism-based; settings: in vivo; how it was run: as §3
Rattus norvegicus [17] = test: Anticonvulsant activity in ip dosed Sprague-Dawley albino rat assessed as protection against maximal electroshock-induced seizures; assay type: functional; how it was run: as §3
Rattus norvegicus [18] = test: Protective index, ratio of TD50 for po dosed Sprague-Dawley albino rat by rotarod test to ED50 for po dosed Sprague-Dawley albino rat by maximal electroshock seizures test; assay type: functional; how it was run: as §4
Mus musculus [19] = test: Anticonvulsant activity in albino CF1 mouse assessed as protection against maximal electroshock-induced seizures at 300 mg/kg, ip after 0.5 hrs; assay type: functional, organism-based; set-up: dose 300 mg/kg; how it was run: as §1
Mus musculus [20] = test: Neurotoxicity in albino CF1 mouse assessed as minimal motor impairment at 100 mg/kg, ip after 4 hrs by rotarod test; assay type: toxicity, organism-based; set-up: dose 100 mg/kg, route intraperitoneal; settings: in vivo; how it was run: as §1
Mus musculus [21] = test: Anticonvulsant activity in albino CF1 mouse assessed as protection against subcutaneous metrazol-induced seizures at 300 mg/kg, ip after 4 hrs; assay type: functional, organism-based; set-up: dose 300 mg/kg; how it was run: as §1
Rattus norvegicus [22] = test: Neurotoxicity in pilocarpine-induced status epilepticus Sprague-Dawley albino rat model assessed as minimal motor impairment at 30 mg/kg, ip after 0.5 hrs by rotarod test; assay type: toxicity, organism-based; set-up: dose 30 mg/kg, route intraperitoneal; settings: in vivo; how it was run: as §2
Mus musculus [23] = test: Anticonvulsant activity in albino CF1 mouse assessed as protection against subcutaneous metrazol-induced seizures at 30 mg/kg, ip after 4 hrs; assay type: functional, organism-based; set-up: dose 30 mg/kg; how it was run: as §1
Mus musculus [24] = test: Anticonvulsant activity in albino CF1 mouse assessed as protection against maximal electroshock-induced seizures at 100 mg/kg, ip after 0.5 hrs; assay type: functional, organism-based; set-up: dose 100 mg/kg; how it was run: as §1
Rattus norvegicus [25] = test: Anticonvulsant activity in Sprague-Dawley albino rat assessed as protection against maximal electroshock-induced seizures at 30 mg/kg, po after 1 hr; assay type: functional, organism-based; set-up: dose 30 mg/kg
How it was run: (§5)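 Rats dosed orally. Anti-MES protection was scored as animals protected over animals tested at each time after dosing. Neurotoxicity was scored as motor impairment or sedation, as animals affected over animals tested.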

Mus musculus [26] = test: Anticonvulsant activity in ip dosed albino CF1 mouse assessed as protection against maximal electroshock-induced seizures; assay type: functional; how it was run: as §3
Mus musculus [27] = test: Protective index, ratio of TD50 for ip dosed albino CF1 mouse by rotarod test to ED50 for ip dosed albino CF1 mouse by 6 Hz psychomotor seizure test; assay type: functional; how it was run: as §4
Rattus norvegicus [28] = test: Neurotoxicity in Sprague-Dawley albino rat assessed as minimal motor impairment at 30 mg/kg, po by rotarod test; assay type: toxicity, organism-based; set-up: dose 30 mg/kg, route oral; settings: in vivo; how it was run: as §5
Mus musculus [29] = test: Anticonvulsant activity in albino CF1 mouse assessed as protection against subcutaneous metrazol-induced seizures at 100 mg/kg, ip after 4 hrs; assay type: functional, organism-based; set-up: dose 100 mg/kg; how it was run: as §1
Rattus norvegicus [30] = test: Protective index, ratio of TD50 for ip dosed Sprague-Dawley albino rat by rotarod test to ED50 for ip dosed Sprague-Dawley albino rat by subcutaneous metrazol seizures test; assay type: functional; how it was run: as §4
Mus musculus [31] = test: Anticonvulsant activity in albino CF1 mouse assessed as protection against maximal electroshock-induced seizures at 100 mg/kg, ip after 4 hrs; assay type: functional, organism-based; set-up: dose 100 mg/kg; how it was run: as §1
Mus musculus [32] = test: Anticonvulsant activity in albino CF1 mouse assessed as protection against subcutaneous metrazol-induced seizures at 30 mg/kg, ip after 0.5 hrs; assay type: functional, organism-based; set-up: dose 30 mg/kg; how it was run: as §1
Rattus norvegicus [33] = test: Neurotoxicity in pilocarpine-induced status epilepticus Sprague-Dawley albino rat model assessed as minimal motor impairment at 100 mg/kg, ip after 0.5 hrs by rotarod test; assay type: toxicity, organism-based; set-up: dose 100 mg/kg, route intraperitoneal; settings: in vivo
Rattus norvegicus [34] = test: Anticonvulsant activity in Sprague-Dawley albino rat assessed as protection against maximal electroshock-induced seizures at 30 mg/kg, po after 2 hrs; assay type: functional, organism-based; set-up: dose 30 mg/kg; how it was run: as §5
Rattus norvegicus [35] = test: Neurotoxicity in pilocarpine-induced status epilepticus Sprague-Dawley albino rat model assessed as minimal motor impairment at 100 mg/kg, ip after 4 hrs by rotarod test; assay type: toxicity, organism-based; set-up: dose 100 mg/kg, route intraperitoneal; settings: in vivo
Rattus norvegicus [36] = test: Anticonvulsant activity in ip dosed Sprague-Dawley albino rat assessed as protection against subcutaneous metrazol-induced seizures; assay type: functional; how it was run: as §3
Rattus norvegicus [37] = test: Neurotoxicity in pilocarpine-induced status epilepticus Sprague-Dawley albino rat model assessed as minimal motor impairment at 100 mg/kg, ip after 2 hrs by rotarod test; assay type: toxicity, organism-based; set-up: dose 100 mg/kg, route intraperitoneal; settings: in vivo

CCC(COC(N)=O)C(C)C (racemic)
Activity (Mus musculus [1]): inactive
Activity (Rattus norvegicus [2]): Active
Activity (Mus musculus [3]): Non-toxic
ED50 (Rattus norvegicus [4]): 81 mg/kg
ED97 (Rattus norvegicus [4]): 114 mg/kg
Activity (Rattus norvegicus [5]): Non-toxic
ED50 (Mus musculus [6]): 120 mg/kg
Activity (Rattus norvegicus [7]): Non-toxic
Ratio TD50/ED50 (Rattus norvegicus [8]): 3.6
Activity (Rattus norvegicus [9]): Toxic
Activity (Rattus norvegicus [10]): Non-toxic
ED50 (Rattus norvegicus [11]): 64 mg/kg
Activity (Mus musculus [12]): Active
Activity (Rattus norvegicus [13]): Toxic
TD50 [14]: > 500 mg/kg
Activity (Mus musculus [15]): Non-toxic
TD50 [16]: 157 mg/kg
ED50 (Rattus norvegicus [17]): 16 mg/kg
Ratio TD50/ED50 (Rattus norvegicus [18]): 7.8
Activity (Mus musculus [19]): Active
Activity (Mus musculus [20]): Non-toxic
Activity (Mus musculus [21]): inactive
Activity (Rattus norvegicus [22]): Non-toxic
Activity (Mus musculus [23]): inactive
Activity (Mus musculus [24]): inactive
Activity (Rattus norvegicus [25]): inactive
ED50 (Mus musculus [26]): 103 mg/kg
Ratio TD50/ED50 (Mus musculus [27]): 4.4
Activity (Rattus norvegicus [28]): Non-toxic
Activity (Mus musculus [29]): inactive
Ratio TD50/ED50 (Rattus norvegicus [30]): 1.3
Activity (Mus musculus [31]): inactive
Activity (Mus musculus [32]): inactive
Activity (Rattus norvegicus [33]): Toxic
Activity (Rattus norvegicus [34]): inactive
Activity (Rattus norvegicus [35]): Non-toxic
ED50 (Rattus norvegicus [36]): 19 mg/kg
Activity (Rattus norvegicus [37]): Non-toxic
